# Results as given in publication PMC5154386 (Journal of medicinal chemistry, 2015).
# What was measured:
# [1] = system: A549 cell line; assay: Mammalian cell cytotoxicity assay; assay type: cell-based
# [2] = system: BEAS-2B cell line; assay: Mammalian cell cytotoxicity assay; assay type: cell-based
# [3] = system: murine red blood cells (mRBCs); assay: Hemolytic assay; assay type: cell-based, mouse; details: for hemolysis: at higher concentrations
# Method in brief: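 Hemolysis was measured on murine red blood cells exposed to the test compounds. Gramicidin, amphotericin B and the parent aminoglycoside were run as comparators.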
# [4] = system: S. aureus NRS385 (USA 300) (VIII); assay: Antibacterial MIC determination; assay type: cell-based; details: Staphylococcus aureus, NRS385|USA300
# Method in brief: (§1)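 MICs in μg/mL against a panel of 11 Gram-positive strains (including MRSA strains and VRE) and six Gram-negative strains. The panel held strains both susceptible and resistant to the parent aminoglycoside, each coded by a roman numeral. Each determination was run at least in duplicate.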
# [5] = system: S. aureus ATCC 29213 (V); assay: Antibacterial MIC determination; assay type: cell-based; details: Staphylococcus aureus, ATCC29213
# Method in brief: as §1
# [6] = system: C. albicans ATCC 10231 (strain A); assay: Spontaneous frequency of resistance; assay type: cell-based
# [7] = system: various yeast strains (C. albicans); assay: In vitro combination study with POS, summary over yeast strains; assay type: cell-based; details: for lowering of the MIC value by POS: in combination with POS; for FICI values, range: with POS, all tested fungal strains (except 3d against strain A)
# Method in brief: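 Posaconazole was tested in combination with the test compound against yeast strains, both azole-resistant and azole-susceptible. FICI = (MIC of A in combination / MIC of A alone) + (MIC of B in combination / MIC of B alone). FICI ≤ 0.5 was scored synergy, 0.5 < FICI < 4 no interaction, and FICI ≥ 4 antagonism.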
# [8] = system: Aspergillus nidulans ATCC 38163 (H); assay: Antifungal MIC determination; assay type: cell-based; details: Aspergillus nidulans (strain H)
# [9] = system: C. albicans ATCC 64124 (strain B); assay: Time-kill assay; assay type: cell-based; details: for time-kill activity at subinhibitory concentration: 1/2 MIC, 24 h period; for time to complete fungal cell death: at MIC
# [10] = system: various yeast strains and filamentous fungi; assay: Antifungal MIC, summary over the fungal strains tested; assay type: cell-based, Candida and Aspergillus species; details: for MIC values, range: range over the fungal strains tested; for MIC of sulfone relative to MIC of corresponding thioether: collection of fungal strains, generally
# [11] = system: S. aureus NRS383 (USA 200) (VII); assay: Antibacterial MIC determination; assay type: cell-based; details: Staphylococcus aureus, NRS383|USA200
# Method in brief: as §1
# [12] = system: MRSA (III); assay: Antibacterial MIC determination; assay type: cell-based; details: Staphylococcus aureus
# Method in brief: as §1
# [13] = system: AAC(3), AAC(2′), and AAC(6′); assay: TLC assessment of modification by AACs alone and together; assay type: biochemical; details: for modification by three AACs used simultaneously (TLC): AAC(3), AAC(2′) and AAC(6′) simultaneously
# [14] = cited from earlier work
# [15] = system: Pythium insidiosum; details: in vitro; cited from earlier work
# [16] = system: tested Gram-positive bacteria; assay: Antibacterial MIC, summary over the Gram-positive panel; assay type: cell-based; details: iv
# Method in brief: as §1
# [17] = system: K. pneumoniae ATCC 27736 (XV); assay: Antibacterial MIC determination; assay type: cell-based; details: Klebsiella pneumoniae, ATCC27736
# Method in brief: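 MIC in μg/mL against a panel of Gram-positive and Gram-negative strains that includes strains susceptible and resistant to the parent aminoglycoside; each determination done at least in duplicate.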
# [18] = system: E. coli MC1061 (XIV); assay: Antibacterial MIC determination; assay type: cell-based; details: Escherichia coli
# Method in brief: as §1
# [19] = system: Gram-negative bacterial strains tested; assay: Antibacterial MIC, summary over the Gram-negative panel; assay type: cell-based
# [20] = at 50× MIC, MIC as in combination with POS
smiles,measurement,setting,value
CCCCCCCCSC[C@@H]1O[C@@H](O[C@@H]2[C@@H](O)[C@H](O[C@@H]3O[C@@H](CN)[C@H](O)[C@@H](O)[C@@H]3N)[C@@H](N)C[C@H]2N)[C@@H](O)[C@H](N)[C@H]1O [Compound 3a],toxicity,[1],little to no toxicity
same,toxicity,[2],little to no toxicity
same,hemolysis,[3],little to no hemolysis
CCCCCCCCCCSC[C@@H]1O[C@@H](O[C@@H]2[C@@H](O)[C@H](O[C@@H]3O[C@@H](CN)[C@H](O)[C@@H](O)[C@@H]3N)[C@@H](N)C[C@H]2N)[C@@H](O)[C@H](N)[C@H]1O [Compound 3b],MIC,[4],32 to 64 µg/mL
same,toxicity,[1],little to no toxicity
same,MIC,[5],16 to 32 µg/mL
same,toxicity,[2],little to no toxicity
same,hemolysis,[3],little to no hemolysis
CCCCCCCCCCCCSC[C@@H]1O[C@@H](O[C@@H]2[C@@H](O)[C@H](O[C@@H]3O[C@@H](CN)[C@H](O)[C@@H](O)[C@@H]3N)[C@@H](N)C[C@H]2N)[C@@H](O)[C@H](N)[C@H]1O [Compound 3c],mutants,"[6]; 3c (8 μg/mL) and POS (0.25 μg/mL), 96 h incubation",24 colonies
same,spontaneous frequency rate of resistance,[6]; combination of 3c and POS,2.4 × 10^−7
same,lowering of the MIC value by POS,[7],4–16 fold
same,"FICI values, range",[7],0.07 to 0.31
same,times better than KANB,[8],64 times
same,time-kill activity at subinhibitory concentration,[9],fungistatic activity
same,time to complete fungal cell death,[9],24 h
same,mRBCs lysed,"[3]; 50× MIC, MIC as in combination with POS",60%
same,less hemolytic than AmB,[3]; [20],~ 30%
same,less hemolytic than gramicidin,[3]; [20],~ 20%
same,"MIC values, range",[10],≤1.95 to 31.2 µg/mL
CCCCCCCCCCCCCCSC[C@@H]1O[C@@H](O[C@@H]2[C@@H](O)[C@H](O[C@@H]3O[C@@H](CN)[C@H](O)[C@@H](O)[C@@H]3N)[C@@H](N)C[C@H]2N)[C@@H](O)[C@H](N)[C@H]1O [Compound 3d],MIC,[4],16 to 32 µg/mL
same,lowering of the MIC value by POS,[7],2–8 fold
same,"FICI values, range",[7],0.07 to 0.31
same,MIC,[11],8 to 16 µg/mL
same,MIC,[12],32 to 64 µg/mL
same,time-kill activity at subinhibitory concentration,[9],fungistatic activity
same,time to complete fungal cell death,[9],12 h
same,modification by three AACs used simultaneously (TLC),[13],only the 3-monoacetylated product was obtained
same,"MIC values, range",[10],≤1.95 to 15.6 µg/mL
CCCCCCCCCCCCCCCCSC[C@@H]1O[C@@H](O[C@@H]2[C@@H](O)[C@H](O[C@@H]3O[C@@H](CN)[C@H](O)[C@@H](O)[C@@H]3N)[C@@H](N)C[C@H]2N)[C@@H](O)[C@H](N)[C@H]1O [Compound 3e],times better than FLC,[8],32 times
same,times better than KANB,[8],64 times
same,"MIC values, range",[10],1.95 to 3.9 µg/mL
same,times more effective than KANB,[10]; several of the tested yeast strains,32 times
CCCCCCCCCCCCS(=O)(=O)C[C@@H]1O[C@@H](O[C@@H]2[C@@H](O)[C@H](O[C@@H]3O[C@@H](CN)[C@H](O)[C@@H](O)[C@@H]3N)[C@@H](N)C[C@H]2N)[C@@H](O)[C@H](N)[C@H]1O [Compound 4c],MIC of sulfone relative to MIC of corresponding thioether,[10],≤ 2 fold dilution
CCCCCCCCCCCCCCS(=O)(=O)C[C@@H]1O[C@@H](O[C@@H]2[C@@H](O)[C@H](O[C@@H]3O[C@@H](CN)[C@H](O)[C@@H](O)[C@@H]3N)[C@@H](N)C[C@H]2N)[C@@H](O)[C@H](N)[C@H]1O [Compound 4d],MIC of sulfone relative to MIC of corresponding thioether,[10],≤ 2 fold dilution
"CNC(C)C1CCC(N)C(OC2C(N)CC(N)C(OC3OCC(C)(O)C(NC)C3O)C2O)O1 (stereo not shown) [GEN, gentamicin]",safe serum concentration,[14],30 to 40 µg/mL
same,concentration displaying antifungal activity (antifungal MIC),[15],64 µg/mL
"NC[C@H]1O[C@H](O[C@H]2[C@H](O)[C@@H](O[C@H]3O[C@H](CO)[C@@H](O)[C@H](N)[C@H]3O)[C@H](N)C[C@@H]2N)[C@H](O)[C@@H](O)[C@@H]1O [KANA, kanamycin A]",MIC,[16],> 128 µg/mL
same,MIC,[17],16 to 32 µg/mL
same,MIC,[18],8 to 16 µg/mL
"NC[C@H]1O[C@H](O[C@H]2[C@H](O)[C@@H](O[C@H]3O[C@H](CO)[C@@H](O)[C@H](N)[C@H]3O)[C@H](N)C[C@@H]2N)[C@H](N)[C@@H](O)[C@@H]1O [KANB, kanamycin B, reference compound]",toxicity,[1],little to no toxicity
same,toxicity,[2],little to no toxicity
same,MIC,[19],≤ 16 µg/mL
same,hemolysis,[3],little to no hemolysis
same,modification by three AACs used simultaneously (TLC),[13],converted to a diacetylated adduct
same,modification by a single AAC (TLC),"[13]; individually subjected to AAC(3), AAC(2′), or AAC(6′) overnight",completely converted to its corresponding monoacetylated product
"NC[C@@H]1O[C@H](O[C@H]2[C@@H](O)[C@H](O[C@@H]3[C@@H](O)[C@H](N)C[C@H](N)[C@H]3O[C@H]3O[C@H](CN)[C@@H](O)[C@H](O)[C@H]3N)O[C@@H]2CO)[C@H](N)[C@@H](O)[C@@H]1O [NEO, neomycin B]",concentration displaying antifungal activity (antifungal MIC),[15],64 µg/mL
"NC[C@@H]1O[C@H](O[C@H]2[C@@H](O)[C@H](O[C@@H]3[C@@H](O)[C@H](N)C[C@H](N)[C@H]3O[C@H]3O[C@H](CO)[C@@H](O)[C@H](O)[C@H]3N)O[C@@H]2CO)[C@H](N)[C@@H](O)[C@@H]1O [PAR, paromomycin]",safe serum concentration,[14],30 to 40 µg/mL
same,concentration displaying antifungal activity (antifungal MIC),[15],64 µg/mL
"CC[C@@H]([C@H](C)O)n1ncn(-c2ccc(N3CCN(c4ccc(OC[C@@H]5CO[C@@](Cn6cncn6)(c6ccc(F)cc6F)C5)cc4)CC3)cc2)c1=O [POS, posaconazole, reference compound]",reduction of the MIC values of POS,[7]; in the presence of 3c,16–64 fold
same,reduction of the MIC values of POS,[7]; in the presence of 3d,16–32 fold
"[H]/N=C(/N)N[C@H]1[C@H](O)[C@@H](O)[C@H](O[C@@H]2O[C@@H](C)[C@](O)(C=O)[C@H]2O[C@@H]2O[C@@H](CO)[C@H](O)[C@@H](O)[C@@H]2NC)[C@@H](N/C(N)=N\[H])[C@@H]1O [STR, streptomycin]",safe serum concentration,[14],30 to 40 µg/mL
same,concentration displaying antifungal activity (antifungal MIC),[15],64 µg/mL
